Source: ChEMBL document CHEMBL1153392, “Identification of a metabolically stable triazolopyrimidine-based dihydroorotate dehydrogenase inhibitor with antimalarial activity in mice” (J Med Chem, 2009)
Active and inactive are the calls of the source. The rule behind the calls is not given here.

Legend:
Plasmodium berghei [1] = experiment: Inhibition of Plasmodium berghei ANKA DHODH
Method in brief: (§1)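 Truncated soluble enzyme expressed in E. coli and purified. DCIP (0.12 mM) reduction followed at 600 nm with 5-10 nM enzyme, 0.2 mM L-dihydroorotate and 0.02 mM CoQD in 100 mM HEPES pH 8.0, 150 mM NaCl, 10% glycerol, 0.1% Triton, 20 °C. Triplicate points per concentration; IC50 fitted.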

Plasmodium falciparum = experiment: Antiplasmodial activity against Plasmodium falciparum 3D7 by [3H]hypoxanthine uptake; type: functional, organism-based
Method in brief: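 Proliferation of drug-treated infected erythrocytes measured by [3H]hypoxanthine uptake over a range of inhibitor concentrations, triplicate points per concentration. EC50 derived from a Hill-slope logistic fit.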

[2] = target: T1, Dihydroorotate dehydrogenase (Plasmodium falciparum, UniProt Q54A96); experiment: Inhibition of Plasmodium falciparum DHODH
T1 sequence (Q54A96 whole entry): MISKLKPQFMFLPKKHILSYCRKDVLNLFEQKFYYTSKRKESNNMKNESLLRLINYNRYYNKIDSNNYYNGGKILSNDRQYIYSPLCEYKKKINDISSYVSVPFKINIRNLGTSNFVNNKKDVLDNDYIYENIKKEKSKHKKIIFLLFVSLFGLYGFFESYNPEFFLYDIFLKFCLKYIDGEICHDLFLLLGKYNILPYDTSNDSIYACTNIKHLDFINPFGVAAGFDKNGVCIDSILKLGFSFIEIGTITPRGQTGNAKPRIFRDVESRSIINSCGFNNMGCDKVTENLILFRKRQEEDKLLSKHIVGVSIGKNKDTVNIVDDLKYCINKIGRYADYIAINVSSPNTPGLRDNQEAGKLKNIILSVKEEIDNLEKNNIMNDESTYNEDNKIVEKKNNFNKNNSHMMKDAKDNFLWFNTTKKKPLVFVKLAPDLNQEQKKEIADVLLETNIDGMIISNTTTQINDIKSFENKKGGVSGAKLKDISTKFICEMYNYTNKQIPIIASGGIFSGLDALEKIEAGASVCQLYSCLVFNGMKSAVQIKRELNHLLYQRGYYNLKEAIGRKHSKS
Method in brief: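 Truncated soluble recombinant enzyme expressed in E. coli. Triplicate points per inhibitor concentration; IC50 from fit to Vi = Vo/(1+[I]/IC50).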

[3] = target: Dihydroorotate dehydrogenase (quinone), mitochondrial (Homo sapiens, UniProt Q02127); experiment: Inhibition of human DHODH; method in brief: as §1
Sequence of Dihydroorotate dehydrogenase (quinone), mitochondrial (Q02127 whole entry): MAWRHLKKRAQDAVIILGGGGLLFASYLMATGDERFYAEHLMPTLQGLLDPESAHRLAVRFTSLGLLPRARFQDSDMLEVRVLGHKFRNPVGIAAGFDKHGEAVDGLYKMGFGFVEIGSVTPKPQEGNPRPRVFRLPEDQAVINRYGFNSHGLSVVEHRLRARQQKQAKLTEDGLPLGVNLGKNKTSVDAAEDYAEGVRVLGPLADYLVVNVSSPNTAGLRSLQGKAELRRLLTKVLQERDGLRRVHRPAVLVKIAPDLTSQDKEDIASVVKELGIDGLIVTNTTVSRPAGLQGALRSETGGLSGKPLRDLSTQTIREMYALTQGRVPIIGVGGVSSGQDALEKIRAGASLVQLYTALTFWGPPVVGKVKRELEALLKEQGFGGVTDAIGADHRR

Liver microsomes [4] = details: human, 1 µM
Liver microsomes [5] = details: human, 1 µM; remark: listed apart in the source
Plasmodium berghei [6] = experiment: Antimalarial activity as reduced parasitaemia against Plasmodium berghei NK65 infected BALB/c mice (Mus musculus) at 100 mg/kg peroral dose at 10x4hrs then 6x6hrs; type: functional, organism-based; set-up: dose 100 mg/kg
Method in brief: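 Female BALB/c mice, 8-10 weeks old, infected ip with 2 × 10^7 infected erythrocytes 24 h before dosing; ≥0.1% parasitemia verified. Oral gavage in 0.5% CMC/0.4% Tween-80/0.5% benzyl alcohol every 4 h × 10 doses, then every 6 h × 6 doses (n = 6 per group), against vehicle controls. Parasitemia counted daily by light microscopy of Wright-Giemsa stained thin tail-blood smears.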

Mus musculus [7] = experiment: Toxicity in Plasmodium berghei NK65 infected BALB/c mice (Mus musculus) at 100 mg/kg, perorally administered every 4 hrs x 10 doses followed by every 6 hrs x 6 doses schedule; type: organism-based; set-up: dose 100 mg/kg, route oral; details: in vivo, po
Method in brief: (§2)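 P. berghei-infected female BALB/c mice dosed by oral gavage in 0.5% CMC/0.4% Tween-80/0.5% benzyl alcohol. Tail bleeds and body weighing done daily. Animals monitored for ill effects and euthanized when the no-drug controls lost 20% of their pre-infection body weight.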

Mus musculus [8] = experiment: Plasma concentration in Swiss mouse at 50 mg/kg, po administered as single dose; type: ADME, organism-based; set-up: dose 50 mg/kg, route oral; details: in vivo
Method in brief: (§3)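 Nonfasted male Swiss outbred mice, 23-33 g, fed ad libitum. Single oral gavage as a suspension in 0.5% CMC, 0.5% benzyl alcohol, 0.4% Tween-80. One cardiac-puncture blood sample per mouse per time point. Plasma analysed by LC-MS/MS after acetonitrile precipitation, with diazepam as internal standard and a plasma calibration curve. PK parameters taken from mean concentration-time profiles.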

[9] = Plasma concentration in Swiss mouse at 50 mg/kg, po administered as single dose for 240 mins; type: ADME, organism-based; set-up: dose 50 mg/kg, route oral; details: read-out: C0; method in brief: as §3
Mus musculus [10] = experiment: Plasma concentration in Swiss mouse at 20 mg/kg, po administered as single dose; type: ADME, organism-based; set-up: dose 20 mg/kg, route oral; details: in vivo; method in brief: as §3
[11] = Plasma concentration in Swiss mouse at 50 mg/kg, po administered as single dose for 16 hrs; type: ADME, organism-based; set-up: dose 50 mg/kg, route oral; method in brief: as §3
[12] = Half life in Swiss mouse at 50 mg/kg, po administered as single dose; type: ADME, organism-based; set-up: dose 50 mg/kg, route oral; details: in vivo; method in brief: as §3
Mus musculus [13] = experiment: Toxicity in Plasmodium berghei NK65 infected BALB/c mice (Mus musculus) at 50 mg/kg, perorally qd for 4 days measured on day 5 postinfection; type: organism-based; set-up: dose 50 mg/kg, route oral; details: in vivo, po, 96 h; method in brief: as §2
Plasmodium berghei [14] = experiment: (§4) Antimalarial activity as reduced growth at day 5 in Plasmodium berghei NK65 infected BALB/c mice (Mus musculus) at 50 mg/kg peroral dose over 4 days; type: functional; set-up: scale not given: the % may be the effect or the level left; details: route oral
Method in brief: (§5)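 Female BALB/c mice, 8-10 weeks old, infected ip with 2 × 10^7 infected erythrocytes 24 h before the first dose; ≥0.1% parasitemia confirmed first. Dosing by oral gavage in 0.5% CMC/0.4% Tween-80/0.5% benzyl alcohol, once daily (n = 3) or twice daily (n = 5) on days 1-4, with vehicle controls. Parasitemia counted daily from Wright-Giemsa thin tail-blood smears; suppression reported on day 5.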

Plasmodium berghei [15] = experiment: as §4; type: functional; set-up: scale not given: the % may be the effect or the level left; details: route oral; method in brief: as §5; remark: listed apart in the source
Mus musculus [16] = experiment: Toxicity in Plasmodium berghei NK65 infected BALB/c mice (Mus musculus) at 50 mg/kg, perorally bid for 4 days measured on day 5 postinfection; type: organism-based; set-up: dose 50 mg/kg, route oral; details: in vivo, po, 96 h; method in brief: as §2
Mus musculus [17] = experiment: Toxicity in Swiss mouse at 50 mg/kg, po administered as single dose; type: organism-based; set-up: dose 50 mg/kg, route oral; details: in vivo
Method in brief: (§6)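 Nonfasted male Swiss outbred mice, 23-33 g, given a single oral gavage dose suspended in 0.5% CMC/0.5% benzyl alcohol/0.4% Tween-80, then watched for adverse reactions over the plasma sampling period.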

Mus musculus [18] = experiment: Toxicity in Swiss mouse at 20 mg/kg, po administered as single dose; type: organism-based; set-up: dose 20 mg/kg, route oral; details: in vivo; method in brief: as §6

SMILES | IC50 (Plasmodium berghei [1]) [µM] | EC50 (Plasmodium falciparum) [µM] | IC50 [2] [µM] | also measured
Cc1cc(Nc2ccccc2C#N)n2ncnc2n1 | > 100 | 25 | > 100 | –
Cc1cc(Nc2ccc(F)cc2)n2ncnc2n1 | > 100 | 50 | 19 | –
Cc1cc(Nc2ccccc2C)n2ncnc2n1 | > 100 | > 50 | > 100 | –
Cc1cc(Nc2ccccc2C(F)(F)F)n2ncnc2n1 | > 100 | – | > 100 | –
Cc1cc(Nc2ccc(C)c(C)c2)n2ncnc2n1 | 4 | – | 0.35 | IC50 [3]: > 100 µM; t1/2 (Liver microsomes [4]): 0.383 h; CL (Liver microsomes [5]): 77 µL/min/mg
Cc1cc(Nc2ccc(OC(F)(F)F)cc2)n2ncnc2n1 | 4 | – | 1.2 | IC50 [3]: > 100 µM
Cc1cc(Nc2cccc(C(F)(F)F)c2)n2ncnc2n1 | 55 | 19 | 14 | t1/2 (Liver microsomes [4]): 1 h; CL (Liver microsomes [5]): 29 µL/min/mg
Cc1cc(Nc2ccc(F)c(F)c2F)n2ncnc2n1 | > 100 | > 50 | 29 | –
Cc1cc(Nc2cccc(F)c2)n2ncnc2n1 | > 100 | 34 | 9.2 | t1/2 (Liver microsomes [4]): 1.62 h; CL (Liver microsomes [5]): 18 µL/min/mg
Cc1cc(Nc2c(F)c(F)c(F)c(F)c2F)n2ncnc2n1 | > 100 | > 50 | > 100 | –
Cc1cc(Nc2ccc(Cl)cc2)n2ncnc2n1 | 5.7 | 12 | 1.6 | IC50 [3]: > 100 µM
Cc1cc(Nc2ccccc2F)n2ncnc2n1 | > 100 | > 50 | > 100 | –
Cc1cc(Nc2ccc(Cc3ccccc3)cc2)n2ncnc2n1 | > 100 | 5 | 2.2 | –
Cc1cc(Nc2ccc3ccccc3c2)n2ncnc2n1 | – | – | – | Activity (Plasmodium berghei [6]): inactive; Activity (Mus musculus [7]): Non-toxic; concentration (Mus musculus [8]): 2000 nM; t1/2 (Liver microsomes [4]): 0.3 h; CL (Liver microsomes [5]): 96 µL/min/mg
Cc1cc(Nc2cccc(F)c2F)n2ncnc2n1 | > 100 | – | 39 | –
Cc1cc(Nc2ccc(C)c(F)c2)n2ncnc2n1 | 3.2 | 3.6 | 0.86 | IC50 [3]: > 100 µM; t1/2 (Liver microsomes [4]): 0.6 h; CL (Liver microsomes [5]): 49 µL/min/mg
Cc1cc(Nc2ccc(C#N)c(C(F)(F)F)c2)n2ncnc2n1 | 11 | 8.8 | 4.9 | t1/2 (Liver microsomes [4]): 4.67 h; CL (Liver microsomes [5]): 6.2 µL/min/mg
Cc1cc(Nc2c(F)c(F)cc(F)c2F)n2ncnc2n1 | > 100 | > 50 | > 100 | –
Cc1cc(Nc2ccc(F)c(F)c2)n2ncnc2n1 | 10 | > 50 | 8 | –
Cc1cc(Nc2cc(C(F)(F)F)cc(C(F)(F)F)c2)n2ncnc2n1 | > 100 | > 5 | > 100 | –
Cc1cc(Nc2cc(F)cc(F)c2)n2ncnc2n1 | 21 | – | 9.4 | –

SMILES | IC50 (Plasmodium berghei [1]) [µM] | EC50 (Plasmodium falciparum) [µM] | IC50 [2] [µM] | also measured
Cc1cc(Nc2c(F)cccc2F)n2ncnc2n1 | > 100 | > 50 | > 100 | –
Cc1cc(Nc2ccc(C(F)(F)F)c(F)c2)n2ncnc2n1 | 0.26 | 1.3 | 0.077 | IC50 [3]: > 100 µM; t1/2 (Liver microsomes [4]): 6 h; CL (Liver microsomes [5]): 4.8 µL/min/mg
Cc1cccc(Nc2cc(C)nc3ncnn23)c1 | > 100 | 37 | 4.9 | –
Cc1cc(Nc2cc(F)ccc2F)n2ncnc2n1 | > 100 | > 50 | > 50 | –
Cc1cc(Nc2ccc([N+](=O)[O-])cc2)n2ncnc2n1 | 3.7 | – | 4.3 | –
Cc1cc(Nc2cc(F)c(F)cc2F)n2ncnc2n1 | > 100 | > 50 | 17 | –
Cc1cc(Nc2ccccc2Cl)n2ncnc2n1 | > 100 | 30 | > 100 | –
Cc1cc(Nc2ccc(OC(F)F)cc2)n2ncnc2n1 | 25 | 8.2 | 2.8 | –
Cc1cc(Nc2ccc(F)c(C)c2)n2ncnc2n1 | 21 | 8.7 | 4.6 | –
Cc1cc(Nc2ccc(C)c(C(F)(F)F)c2)n2ncnc2n1 | 7.3 | – | 1.55 | IC50 [3]: > 100 µM
COc1ccc(Nc2cc(C)nc3ncnn23)cc1 | > 50 | 14 | 4.6 | –
Cc1cc(Nc2ccc(Cl)c(C(F)(F)F)c2)n2ncnc2n1 | 2.4 | > 5 | 0.8 | IC50 [3]: > 100 µM; t1/2 (Liver microsomes [4]): 2.17 h; CL (Liver microsomes [5]): 13 µL/min/mg
Cc1cc(Nc2ccc(Br)c(C(F)(F)F)c2)n2ncnc2n1 | 1.5 | 2.6 | 0.45 | IC50 [3]: > 100 µM; t1/2 (Liver microsomes [4]): 2.17 h; CL (Liver microsomes [5]): 14 µL/min/mg
Cc1cc(Nc2c(F)cc(F)cc2F)n2ncnc2n1 | > 100 | – | > 100 | –
Cc1cc(Nc2ccc3cc4ccccc4cc3c2)n2ncnc2n1 | – | – | – | concentration at 4 h [9]: 1000 nM; Activity (Plasmodium berghei [6]): inactive; Activity (Mus musculus [7]): Non-toxic; concentration (Mus musculus [8]): 2000 nM; t1/2 (Liver microsomes [4]): 0.717 h; CL (Liver microsomes [5]): 37 µL/min/mg
Cc1cc(Nc2ccc(Br)cc2)n2ncnc2n1 | 1.3 | 4.2 | 0.78 | IC50 [3]: > 100 µM
Cc1cc(Nc2ccc(C(F)(F)F)cc2)n2ncnc2n1 | – | – | – | concentration (Mus musculus [10]): 7900 nM; concentration at 16 h [11]: 1000 nM; half-life [12]: 3 h; Activity (Mus musculus [13]): Non-toxic; Activity (Plasmodium berghei [14]): 95%; Activity (Plasmodium berghei [15]): 71%; Activity (Mus musculus [16]): Non-toxic; Activity (Mus musculus [17]): Non-toxic; Activity (Mus musculus [18]): Non-toxic; concentration (Mus musculus [8]): 27600 nM; t1/2 (Liver microsomes [4]): 3.83 h; CL (Liver microsomes [5]): 7.5 µL/min/mg
Cc1cc(Nc2cccc(Cl)c2)n2ncnc2n1 | – | – | 1.4 | t1/2 (Liver microsomes [4]): 0.75 h; CL (Liver microsomes [5]): 38 µL/min/mg
Cc1ccc(Nc2cc(C)nc3ncnn23)c(F)c1 | > 100 | 35 | 27 | –
Cc1ccc(Nc2cc(C)nc3ncnn23)cc1 | 16 | 6.4 | 4.2 | –
Cc1cc(Nc2ccc(-c3ccccc3)cc2)n2ncnc2n1 | – | > 50 | 5.3 | –
